Converted amounts (≈) assume the structure as drawn.
Assays:
[1] = test system: Staphylococcus aureus; assay: Antibacterial activity against methicillin-resistant Staphylococcus aureus ATCC 43300 assessed as diameter of inhibition zone by CLSI based disc-diffusion method; assay type: functional
Outline: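 Disc-diffusion on standard strain subcultured twice on tryptic soy agar (24–48 h, 30 °C) after storage at −80 °C; inhibition zone diameter read; linezolid disc (0.03 mg) as reference.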

[2] = Selectivity ratio of IC50 for cytotoxicity against human MRC5 cells assessed as inhibition of cell growth to MIC for antibacterial activity against methicillin-resistant Staphylococcus aureus NMI 1991 K assessed as inhibition of microbial growth by broth-microdilution method; assay type: toxicity, cell-based
[3] = Selectivity ratio of IC50 for cytotoxicity against human MRC5 cells assessed as inhibition of cell growth to MIC for antibacterial activity against methicillin-resistant Staphylococcus aureus NMI 664 K assessed as inhibition of microbial growth by broth-microdilution method; assay type: toxicity, cell-based
[4] = Selectivity ratio of IC50 for cytotoxicity against human MRC5 cells assessed as inhibition of cell growth to MIC for antibacterial activity against methicillin-resistant Staphylococcus aureus NMI 1576 K assessed as inhibition of microbial growth by broth-microdilution method; assay type: toxicity, cell-based
[5] = Selectivity ratio of IC50 for cytotoxicity against human MRC5 cells assessed as inhibition of cell growth to MIC for antibacterial activity against methicillin-resistant Staphylococcus aureus NMI 1712 K assessed as inhibition of microbial growth by broth-microdilution method; assay type: toxicity, cell-based
[6] = Selectivity ratio of IC50 for cytotoxicity against human MRC5 cells assessed as inhibition of cell growth to MIC for antibacterial activity against methicillin-resistant Staphylococcus aureus NMI 2541 K assessed as inhibition of microbial growth by broth-microdilution method; assay type: toxicity, cell-based
[7] = Selectivity ratio of IC50 for cytotoxicity against human MRC5 cells assessed as inhibition of cell growth to MIC for antibacterial activity against methicillin-resistant Staphylococcus aureus ATCC 43300 assessed as inhibition of microbial growth; assay type: toxicity, cell-based
[8] = test system: Enterococcus faecalis; assay: Antibacterial activity against Enterococcus faecalis ATCC 29212 assessed as diameter of inhibition zone by CLSI based disc-diffusion method; assay type: functional
Outline: (§1)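 Strains were stored at −80 °C, then subcultured twice on tryptic soy agar for 24–48 h at 30 °C before the disc-diffusion test. The result was recorded as the inhibition-zone diameter.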

[9] = test system: Enterococcus faecium; assay: Antibacterial activity against Enterococcus faecium ATCC 6057 assessed as diameter of inhibition zone by CLSI based disc-diffusion method; assay type: functional; outline: as §1
[10] = test system: Bacillus subtilis; assay: Antibacterial activity against Bacillus subtilis ATCC 6633 assessed as diameter of inhibition zone by CLSI based disc-diffusion method; assay type: functional; outline: as §1
[11] = test system: Burkholderia cepacia; assay: Antibacterial activity against Burkholderia cepacia ATCC 25416 assessed as inhibition of cell growth by broth-microdilution method; assay type: functional
[12] = test system: Pseudomonas aeruginosa; assay: Antibacterial activity against Pseudomonas aeruginosa ATCC […] assessed as inhibition of cell growth by broth-microdilution method; assay type: functional
Outline: (§2)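 Strains were held at −80 °C and subcultured twice on tryptic soy agar for 24–48 h at 30 °C. MIC was read by CLSI broth microdilution in Mueller–Hinton II broth, with and without the efflux-pump inhibitor PAβN (20 µg mL⁻¹). Both sets contained 1 mM MgSO₄. A ≥4-fold MIC drop with PAβN was taken as significant.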

[13] = test system: Enterobacter cloacae; assay: Antibacterial activity against Enterobacter cloacae DSM 6234 assessed as inhibition of cell growth by broth-microdilution method; assay type: functional; outline: as §2
[14] = test system: Escherichia coli; assay: Antibacterial activity against Escherichia coli ATCC 25922 assessed as inhibition of cell growth by broth-microdilution method; assay type: functional; outline: as §2
[15] = test system: Serratia marcescens; assay: Antibacterial activity against Serratia marcescens ATCC 13880 assessed as inhibition of cell growth by broth-microdilution method; assay type: functional; outline: as §2
[16] = test system: Klebsiella pneumoniae; assay: Antibacterial activity against Klebsiella pneumoniae ATCC 13883 assessed as inhibition of cell growth by broth-microdilution method; assay type: functional; outline: as §2
[17] = test system: Proteus mirabilis; assay: Antibacterial activity against Proteus mirabilis ATCC 12453 assessed as inhibition of cell growth by broth-microdilution method; assay type: functional; outline: as §2
[18] = test system: Stenotrophomonas maltophilia; assay: Antibacterial activity against Stenotrophomonas maltophilia ATCC 12714 assessed as inhibition of cell growth by broth-microdilution method; assay type: functional; outline: as §2
[19] = test system: Acinetobacter baumannii; assay: Antibacterial activity against Acinetobacter baumannii ATCC 19606 assessed as inhibition of cell growth by broth-microdilution method; assay type: functional; outline: as §2
[20] = test system: Stenotrophomonas maltophilia; assay: Antibacterial activity against Stenotrophomonas maltophilia ATCC 13637 assessed as inhibition of cell growth by broth-microdilution method; assay type: functional; outline: as §2
[21] = test system: Staphylococcus epidermidis; assay: Antibacterial activity against Staphylococcus epidermidis ATCC 12228 assessed as diameter of inhibition zone by CLSI based disc-diffusion method; assay type: functional; outline: as §1
[22] = test system: Candida parapsilosis; assay: Antifungal activity against Candida parapsilosis ATCC 22019 assessed as fungal growth inhibition by broth-microdilution method; assay type: functional; conditions: Lodderomyces parapsilosis
Outline: (§3)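 Yeasts were stored at −80 °C and subcultured twice on Sabouraud dextrose agar (24–48 h, 30 °C) to confirm viability. Growth inhibition was then measured as MIC by broth microdilution.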

[23] = test system: Candida tropicalis; assay: Antifungal activity against Candida tropicalis IBA 171 assessed as fungal growth inhibition by broth-microdilution method; assay type: functional; outline: as §3
[24] = test system: Meyerozyma guilliermondii; assay: Antifungal activity against Candida guilliermondii IBA 155 assessed as fungal growth inhibition by broth-microdilution method; assay type: functional; outline: as §3
[25] = test system: Candida tropicalis; assay: Antifungal activity against Candida tropicalis ATCC 750 assessed as fungal growth inhibition by broth-microdilution method; assay type: functional; outline: as §3
[26] = test system: Candida albicans; assay: Antifungal activity against Candida albicans ATCC 90028 assessed as fungal growth inhibition by broth-microdilution method; assay type: functional; outline: as §3
[27] = test system: Saccharomyces cerevisiae; assay: Antifungal activity against Saccharomyces cerevisiae ATCC 9763 assessed as fungal growth inhibition by broth-microdilution method; assay type: functional; outline: as §3
[28] = test system: Pichia kudriavzevii; assay: Antifungal activity against Candida krusei ATCC 6258 assessed as fungal growth inhibition by broth-microdilution method; assay type: functional; outline: as §3

## C[Si]1(C)OB(O)c2cc(F)c(SCCS(=O)(=O)c3ccccc3)c(F)c21
[1]
  diameter of the inhibition zone (DIZ): 28 mm
[2]
  selectivity ratio: 19.5
[3]
  selectivity ratio: 19.5
[4]
  selectivity ratio: 19.5
[5]
  selectivity ratio: 19.5
[6]
  selectivity ratio: 19.5
[7]
  selectivity ratio: 19.5
[8]
  diameter of the inhibition zone (DIZ): 14 mm
[9]
  diameter of the inhibition zone (DIZ): 15 mm

## C[Si]1(C)OB(O)c2cc(F)c(S(=O)(=O)N3CCOCC3)c(F)c21
[10]
  diameter of the inhibition zone (DIZ): 12 mm

## C[Si]1(C)OB(O)c2ccc(SC3CC(=O)NC3=O)c(F)c21 (centres undefined)
[1]
  diameter of the inhibition zone (DIZ): 22 mm
[11]
  MIC: > 25 µg/mL
[12]
  MIC: > 25 µg/mL
[13]
  MIC: > 25 µg/mL
[14]
  MIC: > 25 µg/mL
[15]
  MIC: > 25 µg/mL
[16]
  MIC: > 25 µg/mL
[17]
  MIC: > 25 µg/mL
[18]
  MIC: > 25 µg/mL
[10]
  diameter of the inhibition zone (DIZ): 24 mm
[19]
  MIC: > 25 µg/mL
[20]
  MIC: > 25 µg/mL

## CC(=O)CSc1ccc2c(c1F)[Si](C)(C)OB2O
[21]
  diameter of the inhibition zone (DIZ): 23 mm
[2]
  selectivity ratio: > 32
[3]
  selectivity ratio: > 32
[4]
  selectivity ratio: > 32
[5]
  selectivity ratio: > 32
[6]
  selectivity ratio: > 32
[7]
  selectivity ratio: > 32
[8]
  diameter of the inhibition zone (DIZ): 16 mm
[10]
  diameter of the inhibition zone (DIZ): 24 mm

## C[Si]1(C)OB(O)c2ccc(S)c(F)c21
[10]
  diameter of the inhibition zone (DIZ): 23 mm
[9]
  diameter of the inhibition zone (DIZ): 18 mm

## C[Si]1(C)OB(O)c2ccc(SC3CC(=O)N(c4ccc(F)cc4)C3=O)c(F)c21 (centres undefined)
[1]
  diameter of the inhibition zone (DIZ): 21 mm
[21]
  diameter of the inhibition zone (DIZ): 21 mm
[22]
  MIC: > 12.5 µg/mL
[23]
  MIC: > 12.5 µg/mL
[24]
  MIC: > 12.5 µg/mL
[25]
  MIC: > 12.5 µg/mL
[26]
  MIC: > 12.5 µg/mL
[7]
  selectivity ratio: 5.8
[27]
  MIC: 6.25 µg/mL (≈ 14.9 µM)
[8]
  diameter of the inhibition zone (DIZ): 20 mm
[28]
  MIC: > 12.5 µg/mL
[9]
  diameter of the inhibition zone (DIZ): 22 mm

## C[Si]1(C)OB(O)c2cc(F)c(SC3CC(=O)N(c4ccc(F)cc4)C3=O)c(F)c21 (centres undefined)
[1]
  diameter of the inhibition zone (DIZ): 24 mm
[22]
  MIC: > 12.5 µg/mL
[23]
  MIC: > 12.5 µg/mL
[24]
  MIC: > 12.5 µg/mL
[25]
  MIC: > 12.5 µg/mL
[26]
  MIC: > 12.5 µg/mL
[7]
  selectivity ratio: 2.7
[27]
  MIC: 6.25 µg/mL (≈ 14.3 µM)
[28]
  MIC: > 12.5 µg/mL

## C[Si]1(C)OB(O)c2cc(F)c(SCCC(=O)Nc3ncccn3)c(F)c21
[1]
  diameter of the inhibition zone (DIZ): 12 mm
[21]
  diameter of the inhibition zone (DIZ): 11 mm
[8]
  diameter of the inhibition zone (DIZ): 13 mm
[10]
  diameter of the inhibition zone (DIZ): 15 mm

## COC(=O)CCSc1ccc2c(c1F)[Si](C)(C)OB2O
[1]
  diameter of the inhibition zone (DIZ): 24 mm
[21]
  diameter of the inhibition zone (DIZ): 22 mm
[10]
  diameter of the inhibition zone (DIZ): 23 mm

## C[Si]1(C)OB(O)c2ccc(SCCC(=O)OCCCCCC[n+]3ccccc3)c(F)c21.O=S(=O)([O-])C(F)(F)F
[1]
  diameter of the inhibition zone (DIZ): 18 mm
[21]
  diameter of the inhibition zone (DIZ): 21 mm
[8]
  diameter of the inhibition zone (DIZ): 12 mm
[10]
  diameter of the inhibition zone (DIZ): 19 mm
[9]
  diameter of the inhibition zone (DIZ): 12 mm

## C[Si]1(C)OB(O)c2cc(F)c(SC3CC(=O)N(c4ccc(Br)c(C(F)(F)F)c4)C3=O)c(F)c21 (centres undefined)
[21]
  diameter of the inhibition zone (DIZ): 18 mm
[22]
  MIC: > 12.5 µg/mL
[23]
  MIC: > 12.5 µg/mL
[24]
  MIC: > 12.5 µg/mL
[25]
  MIC: > 12.5 µg/mL
[26]
  MIC: > 12.5 µg/mL
[7]
  selectivity ratio: 1.5
[8]
  diameter of the inhibition zone (DIZ): 18 mm
[28]
  MIC: > 12.5 µg/mL
[9]
  diameter of the inhibition zone (DIZ): 18 mm

## C[Si]1(C)OB(O)c2ccc(SCC(=O)c3ccccc3)c(F)c21
[2]
  selectivity ratio: 80.8
[3]
  selectivity ratio: 40.4
[4]
  selectivity ratio: 40.4
[5]
  selectivity ratio: 40.4
[6]
  selectivity ratio: 80.8
[7]
  selectivity ratio: 40.4
[8]
  diameter of the inhibition zone (DIZ): 17 mm
[9]
  diameter of the inhibition zone (DIZ): 17 mm
